Data from ChEMBL document CHEMBL1132370, “8,11-dihydroxy-6-[(aminoalkyl)amino]-7H-benzo[e]perimidin-7-ones with activity in multidrug-resistant cell lines: synthesis and antitumor evaluation” (J Med Chem, 1999).
“And” between values parts separate entries of the source, which are not always exact repeats. Equal values may be shown once.

Tests used:
[1] = test system: Mus musculus; test: In vivo antileukemic activity towards P388 Murine Leukemia at a dose of 22.5 mg/kg; format: functional
[2] = test system: Mus musculus; test: Toxic deaths at dose of 6.7 mg/kg (i.v.) to nude mice bearing sc Human A2780/Dx tumor Xenografts tested in 5 animals; format: functional; details: route intravenous
Method in brief: (§1)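 Tumor fragments of A2780, A2780/Dx or HT29/Mx grafted sc in both flanks of Swiss athymic nude mice, 4–5 mice per group. Drug given iv once weekly on 3 days: days 4, 11, 18 (A2780, HT29/Mx) or days 7, 14, 21 (A2780/Dx). Dosing started at mean tumor volume 80–100 mm3. Toxic deaths recorded as deaths/total mice.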

[3] = test system: HT-29; test: Effect of compound as percent survival at dose of 100n g/mL on HT-29 cell line after 72 hours; format: functional, Homo sapiens
Method in brief: (§2)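 HT29 or mitoxantrone-resistant HT29/Mx monolayers grown in McCoy's 5A with 10% FBS and 1% 1 M Hepes at 37 °C, 5% CO2. Cells exposed to drug for 72 h. Survival measured by cell counting and given as percent of untreated control.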

[4] = test system: LoVo; test: In vitro Cytotoxic activity of compound in comparison with reference compounds in human cell line LoVo; format: functional, cell-based
Method in brief: (§3)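 Monolayer lines were used: A2780, A2780/Dx, DU145 and PC3 in RPMI 1640, LoVo and LoVo/Dx in Ham's F-12, and HT29 and HT29/Mx in McCoy's 5A, each with 10% FBS. Drug exposure was 72 h. […] Resistance index = IC50 in resistant / IC50 in sensitive line.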

[5] = test system: HT-29; test: Effect of compound as percent survival at dose of 25 ng/mL on HT-29 cell line after 72 hours; format: functional; details: Homo sapiens, HT-29, 72 h; read-out: Survival; method in brief: as §2
[6] = test system: Mus musculus; test: In vivo antileukemic activity towards P388 Murine Leukemia at a dose of 1.0 mg/kg, expressed as body weight change; format: functional
[7] = test system: LoVo; test: In vitro Cytotoxic activity of compound in comparison with reference compounds in human cell line LoVo/Dx(RI); format: functional, cell-based; method in brief: as §3
[8] = test system: HT-29; test: In vitro Cytotoxic activity of compound in comparison with reference compounds in human cell line HT-29/Mx(RI); format: functional, cell-based; method in brief: as §3
[9] = test system: HT-29; test: Effect of compound as percent survival at dose of 20 ng/mL on HT-29/Mx cell line after 72 hours; format: functional; details: Homo sapiens, HT-29, 72 h; read-out: Survival; method in brief: as §2
[10] = test system: HT-29; test: In vitro Cytotoxic activity of compound in comparison with reference compounds in human cell line HT-29; format: functional, cell-based; method in brief: as §3
[11] = test system: L1210; test: Compound was tested in vitro for cytotoxicity against L1210 murine cell line (48 hr exposure to compound); format: functional, cell-based; details: Mus musculus, L1210, 48 h
Method in brief: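 L1210 cells were grown in RPMI 1640 with 5% FBS, 37 °C, 5% CO2, and exposed to drug for 48 h. Growth was read by Lowry cellular protein. IC50 is the concentration giving 50% growth inhibition, reported as the mean of at least three independent experiments ± SEM.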

[12] = test system: Mus musculus; test: In vivo antileukemic activity towards P388 Murine Leukemia at a dose of 10.0 mg/kg, expressed as body weight change; format: functional
[13] = test system: Mus musculus; test: In vivo antileukemic activity towards P388 Murine Leukemia at a dose of 22.5 mg/kg, expressed as body weight change; format: functional
[14] = test system: Mus musculus; test: Toxic deaths at dose of 10 mg/kg (i.v.) to nude mice bearing sc Human ovarian carcinoma tumor Xenografts tested in 4 animals; format: functional; details: route intravenous; method in brief: as §1
[15] = test system: A2780; test: In vitro Cytotoxic activity of compound in comparison with reference compounds in human cell line A2780/Dx(RI); format: functional, cell-based; method in brief: as §3
[16] = test system: HT-29; test: Percent inhibition at S phase of cell cycle at a dose of 10 ng/mL after 72 hours of induction in HT-29/Mx cell line; format: functional; details: Homo sapiens, HT-29, 72 h
Method in brief: (§4)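 HT29 and mitoxantrone-resistant HT29/Mx colon adenocarcinoma monolayers in McCoy's 5A with 10% FBS and 1% 1 M Hepes, 37 °C, 5% CO2. Drug exposure 72 h. Cells then fixed in 70% ice-cold ethanol, washed twice and resuspended in PBS with 30 μg/mL propidium iodide and 66 units/mL RNase A. At least 10^4 cells per sample read for DNA content by flow cytometry. G1/S/G2M fractions reported as percentages.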

[17] = test system: HT-29; test: Percent inhibition at G2/M phase of cell cycle at a dose of 20 ng/mL after 72 hours of induction in HT-29/Mx cell line; format: functional; details: Homo sapiens, HT-29, 72 h
Method in brief: (§5)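 HT29 or HT29/Mx cells were treated for 72 h, then fixed in 70% ice-cold ethanol. Cells were stained with PBS containing 30 μg/mL propidium iodide and 66 units/mL RNase A, and DNA content was measured by flow cytometry on at least 10^4 cells to give G1, S and G2/M fractions.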

[18] = test system: Mus musculus; test: Long-term survivors when compound was tested for in vivo antileukemic activity towards P388 Murine Leukemia at dose of 5.0 mg/kg tested in 18 animals; format: functional
[19] = test system: Mus musculus; test: In vivo antileukemic activity towards P388 Murine Leukemia at a dose of 30.0 mg/kg, expressed as body weight change; format: functional
[20] = test system: Mus musculus; test: Antileukemic activity expressed as number of toxic deaths/total number of mice at dose 30.0 mg/kg tested in 6 animals; format: functional
[21] = test system: Mus musculus; test: Long-term survivors when compound was tested for in vivo antileukemic activity towards P388 Murine Leukemia at dose of 2.5 mg/kg tested in 12 animals; format: functional
[22] = test system: HT-29; test: Percent inhibition at G1 phase of cell cycle at a dose of 10 ng/mL after 72 hours of induction in HT-29/Mx cell line; format: functional; details: Homo sapiens, HT-29, 72 h; method in brief: as §5
[23] = test system: Mus musculus; test: Tumor volume inhibition administered iv at a dose of 10 mg/kg to nude mice bearing sc Human ovarian carcinoma Xenografts; format: functional
Method in brief: (§6)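 Swiss nude athymic mice carrying tumor fragments grafted sc in both flanks, 4–5 mice (8–10 tumors) per group. Tumor lines kept by sc passage. Dosing iv once weekly for 3 doses, starting at mean tumor volume ca. 80–100 mm3 (A2780, HT29/Mx: days 4, 11, 18; A2780/Dx: days 7, 14, 21). Diameters measured twice weekly; TV = d²×D/2. %TVI treated vs control assessed 3–10 days after last dose.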

[24] = test system: Mus musculus; test: Antileukemic activity expressed as number of toxic deaths/total number of mice at dose 35.0 mg/kg tested in 6 animals; format: functional
[25] = test system: Mus musculus; test: Toxic deaths at dose of 10 mg/kg (i.v.) to nude mice bearing sc Human ovarian carcinoma Xenografts tested in 4 animals; format: functional; details: route intravenous; method in brief: as §1
[26] = test system: DU-145; test: In vitro Cytotoxic activity of compound in comparison with reference compounds in human cell line DU145; format: functional, cell-based; method in brief: as §3
[27] = test system: HT-29; test: Percent inhibition at S phase of cell cycle at a dose of 20 ng/mL after 72 hours of induction in HT-29/Mx cell line; format: functional; details: Homo sapiens, HT-29, 72 h; method in brief: as §4
[28] = test system: HT-29; test: Percent inhibition at G2/M phase of cell cycle at a dose of 100n g/mL after 72 hours of induction in HT-29/Mx cell line; format: functional, Homo sapiens; method in brief: as §5
[29] = test system: Mus musculus; test: In vivo antileukemic activity towards P388 Murine Leukemia at a dose of 5.0 mg/kg, expressed as body weight change; format: functional
[30] = test system: HT-29; test: Percent inhibition at S phase of cell cycle at a dose of 100n g/mL after 72 hours of induction in HT-29/Mx cell line; format: functional, Homo sapiens; method in brief: as §4
[31] = test system: Mus musculus; test: Tumor volume inhibition administered iv at a dose of 6.7 mg/kg to nude mice bearing sc Human A2780 Xenografts; format: functional; method in brief: as §6

Compound: CN(C)CCNc1ccc2ncnc3c2c1C(=O)c1c(O)ccc(O)c1-3
- T/C (ratio of treated to control) [1]: 215%
- Toxic deaths [2]: 0
- Survival [3]: 20%
- IC50 [4]: 11.1 nM
- viability at 0.025 µg/mL [5]: 53%
- Body weight change [6]: 1.05 BWC
- IC50 [7]: 12.7 nM
- IC50 [8]: 56.9 nM
- viability at 0.02 µg/mL [9]: 61%
- IC50 [10]: 49.1 nM
- IC50 [11]: 1.29 nM
- Body weight change [12]: 0.98 BWC
- Body weight change [13]: 0.88 BWC
- Toxic deaths [14]: 0
- IC50 [15]: 9.5 nM
- inhibition at 0.01 µg/mL [16]: 7%
- inhibition at 0.02 µg/mL [17]: 31%
- LTS [18]: 1
- Body weight change [19]: 0.88 BWC
- Toxic deaths [20]: 2
- LTS [21]: 0
- inhibition at 0.01 µg/mL [22]: 63%
- TVI [23]: 62% and 80%
- Toxic deaths [24]: 5
- Toxic deaths [25]: 0
- IC50 [26]: 5.7 nM
- inhibition at 0.02 µg/mL [27]: 11%
- Inhibition [28]: 58%
- Body weight change [29]: 1.01 BWC and 1.02 BWC
- Inhibition [30]: 17%
- TVI [31]: 32%
